Experimental data from ChEMBL document CHEMBL1926565, “Synthesis, antiproliferative activities and telomerase inhibition evaluation of novel asymmetrical 1,2-disubstituted amidoanthraquinone derivatives” (Eur J Med Chem, 2012).
Activity calls are given as the source filed them. The rule behind the calls is not given here.

How the values were obtained:
SK-MEL-28 = experiment: Cytotoxicity against human SK-MEL-28 cells assessed as cellular growth at 10 uM; format: functional
Summary of the method: (§1)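 Single-dose screen run by the NCI across its 60-human-tumour-cell-line panel; growth recorded for each cell line.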

SK-MEL-5 = experiment: Cytotoxicity against human SK-MEL-5 cells assessed as cellular growth at 10 uM; format: functional
UACC-62 = experiment: Cytotoxicity against human UACC62 cells assessed as cellular growth at 10 uM; format: functional
IGROV-1 = experiment: Cytotoxicity against human IGROV1 cells assessed as cellular growth at 10 uM; format: functional; summary of the method: as §1
OVCAR-3 = experiment: Cytotoxicity against human OVCAR3 cells assessed as cellular growth at 10 uM; format: functional; summary of the method: as §1
OVCAR-4 = experiment: Cytotoxicity against human OVCAR4 cells assessed as cellular growth at 10 uM; format: functional; summary of the method: as §1
OVCAR-5 = experiment: Cytotoxicity against human OVCAR5 cells assessed as cellular growth at 10 uM; format: functional; summary of the method: as §1
NCI/ADR-RES = experiment: Cytotoxicity against human NCI/ADR-RES cells assessed as cellular growth at 10 uM; format: functional; summary of the method: as §1
786-0 = experiment: Cytotoxicity against human 786-0 cells assessed as cellular growth at 10 uM; format: functional; summary of the method: as §1
A498 = experiment: Cytotoxicity against human A498 cells assessed as cellular growth at 10 uM; format: functional; summary of the method: as §1
ACHN = experiment: Cytotoxicity against human ACHN cells assessed as cellular growth at 10 uM; format: functional; summary of the method: as §1
SN12C = experiment: Cytotoxicity against human SN12C cells assessed as cellular growth at 10 uM; format: functional
TK-10 = experiment: Cytotoxicity against human TK10 cells assessed as cellular growth at 10 uM; format: functional
UO-31 = experiment: Cytotoxicity against human UO31 cells assessed as cellular growth at 10 uM; format: functional
DU-145 = experiment: Cytotoxicity against human DU145 cells assessed as cellular growth at 10 uM; format: functional; summary of the method: as §1
MCF7 = experiment: Cytotoxicity against human MCF7 cells assessed as cellular growth at 10 uM; format: functional; summary of the method: as §1
MDA-MB-231 = experiment: Cytotoxicity against human MDA-MB-231 cells assessed as cellular growth at 10 uM; format: functional; summary of the method: as §1
[1] = Cytotoxicity against human Hs 578T cells assessed as cellular growth at 10 uM; format: functional; summary of the method: as §1
BT-549 = experiment: Cytotoxicity against human BT549 cells assessed as cellular growth at 10 uM; format: functional; summary of the method: as §1
MDA-MB-468 = experiment: Cytotoxicity against human MDA-MB-468 cells assessed as cellular growth at 10 uM; format: functional; summary of the method: as §1
PC-3 = experiment: Cytotoxicity against human PC3 cells after 48 hrs by SRB assay; format: functional, cell-based; details: PC-3, 48 h
Summary of the method: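 PC-3 cells grown in RPMI1640 with 10% FBS at 37 °C, 5% CO₂. Seeded in medium with 5% FBS; after 24 h, one plate fixed with 10% TCA as T₀. Compound or 0.1% DMSO vehicle added for 48 h, then TCA fixation and 0.4% SRB in 1% acetic acid. Dye solubilized in 10 mM Trizma base, absorbance read at 515 nm. IC50 is the concentration giving 50% reduction of the protein gain in controls.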

CCRF-CEM = experiment: Cytotoxicity against human CCRF-CEM cells assessed as cellular growth at 10 uM; format: functional; summary of the method: as §1
[2] = molecular target: Telomerase reverse transcriptase (Homo sapiens) (UniProt O14746); experiment: Inhibition of telomerase activity in human H1299 cell free extract at 10 uM by modified TRAP assay
Sequence of Telomerase reverse transcriptase (Homo sapiens) (O14746 whole entry): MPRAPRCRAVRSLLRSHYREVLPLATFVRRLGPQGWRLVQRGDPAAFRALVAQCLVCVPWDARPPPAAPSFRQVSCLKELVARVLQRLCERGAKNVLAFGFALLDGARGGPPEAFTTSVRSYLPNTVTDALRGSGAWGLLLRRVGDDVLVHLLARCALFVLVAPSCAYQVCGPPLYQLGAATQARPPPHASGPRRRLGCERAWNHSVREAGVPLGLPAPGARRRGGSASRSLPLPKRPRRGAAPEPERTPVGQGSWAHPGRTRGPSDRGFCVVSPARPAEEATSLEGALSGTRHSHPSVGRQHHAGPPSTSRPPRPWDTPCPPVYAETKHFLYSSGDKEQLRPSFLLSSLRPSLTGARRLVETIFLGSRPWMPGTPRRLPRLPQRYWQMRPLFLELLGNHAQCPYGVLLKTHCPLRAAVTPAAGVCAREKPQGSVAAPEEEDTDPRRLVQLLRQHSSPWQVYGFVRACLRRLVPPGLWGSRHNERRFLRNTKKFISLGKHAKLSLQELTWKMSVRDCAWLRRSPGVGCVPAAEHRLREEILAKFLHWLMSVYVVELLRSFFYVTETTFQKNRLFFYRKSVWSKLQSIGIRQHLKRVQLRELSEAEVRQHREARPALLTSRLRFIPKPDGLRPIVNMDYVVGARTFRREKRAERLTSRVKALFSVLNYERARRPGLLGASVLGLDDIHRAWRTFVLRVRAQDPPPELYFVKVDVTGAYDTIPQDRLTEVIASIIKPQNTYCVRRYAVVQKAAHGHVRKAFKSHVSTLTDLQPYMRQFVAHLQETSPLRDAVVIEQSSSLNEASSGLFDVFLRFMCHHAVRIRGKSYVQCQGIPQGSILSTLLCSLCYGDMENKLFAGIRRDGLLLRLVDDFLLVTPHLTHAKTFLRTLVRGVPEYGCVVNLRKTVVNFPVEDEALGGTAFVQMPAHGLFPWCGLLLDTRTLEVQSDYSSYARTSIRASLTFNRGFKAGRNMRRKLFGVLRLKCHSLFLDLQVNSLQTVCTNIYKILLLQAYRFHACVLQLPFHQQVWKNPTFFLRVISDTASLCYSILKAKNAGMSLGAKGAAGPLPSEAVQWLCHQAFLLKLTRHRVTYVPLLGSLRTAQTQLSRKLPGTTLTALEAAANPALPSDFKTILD
Summary of the method: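 TRAP assay using total cell lysate from H1299 lung cancer cells as the telomerase source, with protein measured against BSA standards. Compounds tested at 10 µM. Controls were lysate without inhibitor (positive) and RNase A-treated extract without inhibitor (negative).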

HL-60(TB) = experiment: Cytotoxicity against human HL-60(TB) cells assessed as cellular growth at 10 uM; format: functional; summary of the method: as §1
MOLT-4 = experiment: Cytotoxicity against human MOLT4 cells assessed as cellular growth at 10 uM; format: functional; summary of the method: as §1
SR = experiment: Cytotoxicity against human SR cells assessed as cellular growth at 10 uM; format: functional
EKVX = experiment: Cytotoxicity against human EKVX cells assessed as cellular growth at 10 uM; format: functional; summary of the method: as §1
HOP-62 = experiment: Cytotoxicity against human HOP62 cells assessed as cellular growth at 10 uM; format: functional; summary of the method: as §1
HOP-92 = experiment: Cytotoxicity against human HOP92 cells assessed as cellular growth at 10 uM; format: functional; summary of the method: as §1
NCI-H226 = experiment: Cytotoxicity against human NCI-H226 cells assessed as cellular growth at 10 uM; format: functional; summary of the method: as §1
NCI-H23 = experiment: Cytotoxicity against human NCI-H23 cells assessed as cellular growth at 10 uM; format: functional; summary of the method: as §1
NCI-H322M = experiment: Cytotoxicity against human NCI-H322M cells assessed as cellular growth at 10 uM; format: functional; summary of the method: as §1
NCI-H460 = experiment: Cytotoxicity against human NCI-H460 cells assessed as cellular growth at 10 uM; format: functional; summary of the method: as §1
NCI-H522 = experiment: Cytotoxicity against human NCI-H522 cells assessed as cellular growth at 10 uM; format: functional; summary of the method: as §1
HCC 2998 = experiment: Cytotoxicity against human HCC2998 cells assessed as cellular growth at 10 uM; format: functional; summary of the method: as §1
HCT-116 = experiment: Cytotoxicity against human HCT116 cells assessed as cellular growth at 10 uM; format: functional; summary of the method: as §1
HCT-15 = experiment: Cytotoxicity against human HCT15 cells assessed as cellular growth at 10 uM; format: functional; summary of the method: as §1
HT-29 = experiment: Cytotoxicity against human HT-29 cells assessed as cellular growth at 10 uM; format: functional; summary of the method: as §1
KM12 = experiment: Cytotoxicity against human KM12 cells assessed as cellular growth at 10 uM; format: functional; summary of the method: as §1
SW-620 = experiment: Cytotoxicity against human SW620 cells assessed as cellular growth at 10 uM; format: functional
SF-268 = experiment: Cytotoxicity against human SF268 cells assessed as cellular growth at 10 uM; format: functional; summary of the method: as §1
SF-295 = experiment: Cytotoxicity against human SF295 cells assessed as cellular growth at 10 uM; format: functional; summary of the method: as §1
SF-539 = experiment: Cytotoxicity against human SF539 cells assessed as cellular growth at 10 uM; format: functional; summary of the method: as §1
SNB-19 = experiment: Cytotoxicity against human SNB19 cells assessed as cellular growth at 10 uM; format: functional
SNB-75 = experiment: Cytotoxicity against human SNB75 cells assessed as cellular growth at 10 uM; format: functional
U-251 = experiment: Cytotoxicity against human U251 cells assessed as cellular growth at 10 uM; format: functional
LOX IMVI = experiment: Cytotoxicity against human LOXIMVI cells assessed as cellular growth at 10 uM; format: functional; summary of the method: as §1
Malme-3M = experiment: Cytotoxicity against human MALME-3M cells assessed as cellular growth at 10 uM; format: functional; summary of the method: as §1
M14 = experiment: Cytotoxicity against human M14 cells assessed as cellular growth at 10 uM; format: functional; summary of the method: as §1
MDA-MB-435 = experiment: Cytotoxicity against human MDA-MB-435 cells assessed as cellular growth at 10 uM; format: functional; summary of the method: as §1
SK-MEL-2 = experiment: Cytotoxicity against human SK-MEL-2 cells assessed as cellular growth at 10 uM; format: functional; summary of the method: as §1
[3] = Growth of human H1299 cells at 100 uM 48 hrs by MTT assay; details: NCI-H1299, 48 h
[4] = Growth of human H1299 cells at 1 uM after 48 hrs by MTT assay; details: NCI-H1299, 48 h
[5] = Growth of human H1299 cells at 10 uM after 48 hrs by MTT assay; details: NCI-H1299, 48 h
[6] = molecular target: Telomerase reverse transcriptase (Homo sapiens) (UniProt O14746); experiment: Residual activity of human TERT in H1299 cells at 1 uM after 24 hrs by SEAP reporter gene assay
[7] = molecular target: Telomerase reverse transcriptase (Homo sapiens) (UniProt O14746); experiment: Residual activity of human TERT in H1299 cells at 10 uM after 24 hrs by SEAP reporter gene assay
[8] = molecular target: Telomerase reverse transcriptase (Homo sapiens) (UniProt O14746); experiment: Residual activity of human TERT in H1299 cells at 100 uM after 24 hrs by SEAP reporter gene assay

## O=C(CCl)Nc1ccc2c(c1NC(=O)Cc1ccccc1)C(=O)c1ccccc1C2=O
SK-MEL-28
  Activity: 88.68%
SK-MEL-5
  Activity: 51.32%
UACC-62
  Activity: 59.67%
IGROV-1
  Activity: 41.03%
OVCAR-3
  Activity: 86.38%
OVCAR-4
  Activity: 80.4%
OVCAR-5
  Activity: 119.04%
NCI/ADR-RES
  Activity: 86.87%
786-0
  Activity: 97.26%
A498
  Activity: 91.79%
ACHN
  Activity: 79.64%
SN12C
  Activity: 79.93%
TK-10
  Activity: 120.81%
UO-31
  Activity: 58.19%
DU-145
  Activity: 85.83%
MCF7
  Activity: 51%
MDA-MB-231
  Activity: 82.04%
[1]
  Activity: 66.65%
BT-549
  Activity: 79.78%
MDA-MB-468
  Activity: 51.02%
PC-3
  IC50: > 20 µM
CCRF-CEM
  Activity: 33.97%
[2]
  inhibition: inactive
HL-60(TB)
  Activity: 41.36%
MOLT-4
  Activity: 11.4%
SR
  Activity: -31.25%
EKVX
  Activity: 102.08%
HOP-62
  Activity: 115.67%
HOP-92
  Activity: 73.63%
NCI-H226
  Activity: 80.49%
NCI-H23
  Activity: 64.75%
NCI-H322M
  Activity: 104.38%
NCI-H460
  Activity: 104.5%
NCI-H522
  Activity: 43.37%
HCC 2998
  Activity: 94.74%
HCT-116
  Activity: 67.55%
HCT-15
  Activity: 68.55%
HT-29
  Activity: 88.84%
KM12
  Activity: 80.59%
SW-620
  Activity: 83.41%
SF-268
  Activity: 80.14%
SF-295
  Activity: 98.48%
SF-539
  Activity: 107.09%
SNB-19
  Activity: 124.27%
SNB-75
  Activity: 109.14%
U-251
  Activity: 66.17%
LOX IMVI
  Activity: 36.29%
Malme-3M
  Activity: 47.07%
M14
  Activity: 87.1%
MDA-MB-435
  Activity: 80.4%
SK-MEL-2
  Activity: -6.49%
[3]
  growth, % of control at 100 µM: 3%
[4]
  growth, % of control at 1 µM: 81%
[5]
  growth, % of control at 10 µM: 5%
[6]
  residual activity: 84%
[7]
  residual activity: 9%
[8]
  residual activity: 7%

## O=C(CCl)Nc1ccc2c(c1NC(=O)c1cccs1)C(=O)c1ccccc1C2=O
PC-3
  IC50: 2.64 µM
[2]
  inhibition: inactive
[3]
  growth, % of control at 100 µM: 0%
[4]
  growth, % of control at 1 µM: 0%
[5]
  growth, % of control at 10 µM: 2%
[6]
  residual activity: 5%
[7]
  residual activity: 3%
[8]
  residual activity: 2%

## O=C(CCl)Nc1ccc2c(c1NC(=O)c1cccc(Cl)c1)C(=O)c1ccccc1C2=O
PC-3
  IC50: 3.51 µM
[2]
  inhibition: inactive
[3]
  growth, % of control at 100 µM: 0%
[4]
  growth, % of control at 1 µM: 89%
[5]
  growth, % of control at 10 µM: 5%
[6]
  residual activity: 80%
[7]
  residual activity: 6%
[8]
  residual activity: 3%

## Cc1cccc(C(=O)Nc2c(NC(=O)CCl)ccc3c2C(=O)c2ccccc2C3=O)c1
PC-3
  IC50: 3.79 µM
[2]
  inhibition: inactive
[3]
  growth, % of control at 100 µM: 0%
[4]
  growth, % of control at 1 µM: 72%
[5]
  growth, % of control at 10 µM: 0%
[6]
  residual activity: 116%
[7]
  residual activity: 0%
[8]
  residual activity: 0%

## Cc1ccccc1C(=O)Nc1c(NC(=O)CCl)ccc2c1C(=O)c1ccccc1C2=O
PC-3
  IC50: 3.67 µM
[2]
  inhibition: inactive
[3]
  growth, % of control at 100 µM: 0%
[4]
  growth, % of control at 1 µM: 73%
[5]
  growth, % of control at 10 µM: 0%
[6]
  residual activity: 98%
[7]
  residual activity: 0%
[8]
  residual activity: 0%
